In the library only some 9.6% were active in any assay of this set; here they are far more common.
TNAP inh noacc: blocks human TNAP activity with no phosphate acceptor present | 0.26% of 200,000 active | inhibition, % at 20 µM | purified TNAP, CDP-star luminescence, 30 min | P05186;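 active = tissue-nonspecific alkaline phosphatase inhibition above about 50% at 20 µM in the single-dose screen, limit read from the data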;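 also: 0% = DMSO negative control and 100% = EDTA positive control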
Target sequence (P05186 whole entry, looked up): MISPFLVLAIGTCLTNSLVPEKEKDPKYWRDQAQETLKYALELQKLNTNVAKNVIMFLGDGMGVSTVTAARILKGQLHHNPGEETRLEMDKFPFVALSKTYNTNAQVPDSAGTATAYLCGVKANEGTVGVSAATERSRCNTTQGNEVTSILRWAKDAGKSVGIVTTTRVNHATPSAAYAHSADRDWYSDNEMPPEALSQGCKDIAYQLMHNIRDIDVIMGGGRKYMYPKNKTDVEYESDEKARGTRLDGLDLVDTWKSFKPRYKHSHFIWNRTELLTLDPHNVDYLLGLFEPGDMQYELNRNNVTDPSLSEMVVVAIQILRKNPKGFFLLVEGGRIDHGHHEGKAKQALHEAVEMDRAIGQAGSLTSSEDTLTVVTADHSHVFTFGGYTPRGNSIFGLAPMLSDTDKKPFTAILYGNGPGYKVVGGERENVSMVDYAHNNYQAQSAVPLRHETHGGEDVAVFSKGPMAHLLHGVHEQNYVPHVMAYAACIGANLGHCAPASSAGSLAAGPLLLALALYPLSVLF
bCat KO growth: beta-catenin-lacking colon tumor cell growth suppression; viability, % at 10 µM; HCT116 beta-catenin knockout viability, CellTiter-Glo, 60 h; stronger effect = lower value; 1.5% of 140,000 active;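 active = viability at or under a set limit, the compound median less 4 SD, cut at about 6% in these data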;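 also: 0% = Hyamine 1622 control at 20 µM and 100% = untreated cell control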
TNAP act hi DEA: activators of human TNAP at high phosphate acceptor concentration; purified TNAP, CDP-star luminescence, 1 M DEA, 30 min; stronger effect = higher value; 0 = EDTA background, 1 = DMSO-only activity; activation factor at 20 µM; 200,000 tested, under 10 active; AID 1136;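 active = activation factor at least 2 at 20 µM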
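system = human TNAP | amount = enzyme diluted 1/800 final | reagent = 100 µM CDP-star substrate | signal = luminescent substrate turnover signal | dosing = one dose, 20 µM | benchmarks = EDTA negative control, DMSO positive control | measure = activation factor | timing = 30 min reaction, room temperature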
PTEN del growth: growth suppressors of cells with PTEN tumor suppressor deletion; HCT116 PTEN-null viability, CellTiter-Glo, 60 h; stronger effect = lower value; viability, % at 10 µM; 1.2% of 140,000 active; AID 827;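 active = viability at or below a set limit, 4 SD under the median of all tested compounds, cut at about 3.7% in these data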;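 also: PTEN knockout HCT116 line with beta catenin targeted HCT116 as companion control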
TNAP inh hiacc: inhibitors of human TNAP at high phosphate acceptor concentration | P05186 | purified TNAP, CDP-star luminescence, 1 M DEA | inhibition, % at 20 µM | 0.03% of 200,000 active;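 active = over 50% inhibition of tissue-nonspecific alkaline phosphatase at 20 µM in the single-dose screen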;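 also: plate controls were DMSO wells for no effect and EDTA-quenched wells as full inhibition for full effect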
L major viab: reduces viability of Leishmania major promastigotes; resazurin fluorescence viability; inhibition, % at 10 µM; 9% of 200,000 active; in the data active = inhibition above about 50%;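 also: promastigotes grown with compound for 44 hours at 28 °C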
Numbers without * were called inactive; . = not tested or not shown.

SMILES | TNAP inh noacc | bCat KO growth | TNAP act hi DEA | PTEN del growth | TNAP inh hiacc | L major viab
CCOc1ccc(CNCc2cccnc2)cc1 | -3.8 | 87.5 | 1 | 106.8 | 2.1 | 89.5*
Cc1c(NC(=O)CS(=O)(=O)c2ccccc2)c(=O)n(-c2ccccc2)n1C | -14.3 | . | 1 | . | -4.6 | -1.9
O=C(OCn1ncc(Br)c(Br)c1=O)c1c(F)cccc1F | -0.3 | 1.4* | 1 | 1.5* | 0.2 | 100.4*
C/C(=N\Nc1cccc([N+](=O)[O-])c1)c1ccccc1O | 1.5 | . | 1 | . | 2.1 | -0.7
CCNC(=S)N(Cc1cc2cc(C)cc(C)c2[nH]c1=O)C1CCCC1 | -3.8 | 77.4 | 1 | 79.8 | 3.3 | 98.9*
CCc1ccc(N2C(=O)CN(Cc3sccc3C)C2=S)cc1 | -13.1 | . | 1.1 | . | -5.0 | 20.7
Cc1ccc(OCCOCCNC(C)C)c(Br)c1 | -7.3 | 79.8 | 1 | 83.2 | 0.4 | 90.1*
CC(=O)Cn1ncc(Br)c(Br)c1=O | -3.4 | . | 1 | . | -2.5 | 71.2*
CCN1CCN(C(=O)CN(c2cccc(Br)c2)S(=O)(=O)c2ccccc2)CC1 | -8.9 | 85.5 | 1 | 92.5 | -1.9 | 98.5*
COc1ccc(OC)c(NC(=O)C(=O)NNC(=O)c2cccs2)c1 | -89.4 | 90.5 | 1 | 92.8 | -1.3 | -5.8
O=C(/C=C/c1ccccc1)NC1CCSC1=O (stereo unspecified) | 5.7 | 90.1 | 0.9 | 90.5 | 12.4 | -1.9
Cc1cccc(C)c1NC(=O)c1sc(Cl)nc1C | -2.9 | 91.7 | 1 | 97.3 | 2.5 | -3.5
COc1cc(NC(=O)c2cccc(Cl)c2)c(OC)cc1NC(=O)CN1CCOCC1 | -7.6 | 90.7 | 1.1 | 78.2 | -8.0 | 85.0*
COc1cccc(CN(Cc2cccnc2)S(=O)(=O)c2ccc(-n3cnnn3)c(C)c2)c1OC | -12.5 | 81.9 | 1 | 102.4 | -4.7 | 98.2*
Cc1ccccc1-c1nnn(C/C(N)=N/O)n1 | -5.2 | . | 1 | . | 0.3 | -5.5
COc1cccc(CN2CCN(Cc3cc(OC)c(OC)cc3[N+](=O)[O-])CC2)c1 | -12.3 | 68.0 | 1.1 | 78.7 | -6.0 | 59.8*
CCCCN(CCCC)C(=O)C[n+]1cccc(/C=N/O)c1 | -2.6 | . | 1 | . | -3.4 | -3.7
CC1Cc2ccccc2N1S(=O)(=O)c1cnc[nH]1 (stereo unspecified) | 40.3 | 93.0 | 0.6 | 90.8 | 42.8 | -6.5
CN1CCN(CCC(=O)N2c3ccccc3Sc3ccc(Cl)cc32)CC1 | -11.5 | 80.2 | 1.1 | 75.3 | -5.8 | 100.8*
O=C(c1cnn2c(C(F)(F)F)cc(-c3cccs3)nc12)N1CCN(C(c2ccccc2)c2ccccc2)CC1 | -3.4 | 72.3 | 1 | 66.3 | 1.3 | 97.4*
CCC1CC(CSc2ncn[nH]2)OC1=O (stereo unspecified) | 7.8 | 84.7 | 1 | 88.1 | -0.1 | -7.9
CC(=O)c1ccc(NC(=O)CN2C(=O)CCC2=O)cc1 | -8.8 | . | 1 | . | -3.8 | 7.0
Nc1nc(N2CCN(C(c3ccccc3)c3ccccc3)CC2)n[nH]1 | -0.3 | . | 1 | . | -4.2 | -4.6
CCOC(=O)C(C(=O)Nc1nccs1)C1CCCCC1 (stereo unspecified) | -2.4 | 89.0 | 1 | 87.4 | -3.4 | 51.8*
CC(C)(C)c1cnnn1-c1ccc(C(=O)CCl)cc1 | 0.1 | 101.9 | 1 | 93.0 | 3.3 | 69.2*
SMILES | TNAP inh noacc | bCat KO growth | TNAP act hi DEA | PTEN del growth | TNAP inh hiacc | L major viab
CN(c1ccc(C(=O)N2CCN(Cc3ccc4c(c3)OCO4)CC2)cc1)S(=O)(=O)c1ccccc1 | -3.9 | 33.0 | 1 | 30.3 | 0.6 | 95.5*
CC(C)(CO)CNC(=O)c1ccc(OC2CCN(C(=O)C3CC3)CC2)cc1 | -7.9 | . | 1.1 | . | -7.1 | 1.1
CNC(=O)c1ccsc1NC(=O)c1ccc(S(=O)(=O)N2CCCc3ccccc32)cc1 | -6.1 | 30.6 | 1 | 32.3 | -0.9 | 99.7*
C=CCn1c(SCN2C(=O)c3ccccc3C2=O)nc2ccc(Cl)cc2c1=O | 5.8 | 91.9 | 1 | 93.7 | 0.2 | -5.2
Cc1ccc(NC(=S)N(Cc2cccs2)Cc2cc3cc(C)ccc3[nH]c2=O)cc1 | -8.7 | 77.3 | 1 | 80.8 | -2.0 | 79.1*
CCOC(=O)C[N+](C)(C)CCOC1CC2CCC1(C)C2(C)C (stereo unspecified) | -5.6 | . | 1 | . | -4.3 | -6.3
CCc1ccc(-c2cc(C(=O)N/N=C/c3ccccn3)[nH]n2)cc1 | -133.4 | . | 1 | . | 0.5 | 74.0*
OCCN1CCN(CC(O)COc2ccc(-c3ccccc3)cc2)CC1 (stereo unspecified) | -13.7 | 78.0 | 1 | 68.3 | -3.9 | 95.7*
O=C(Nc1nc2cc3c(cc2s1)OCCO3)c1cccc(N2C(=O)CCC2=O)c1 | -11.7 | . | 1.1 | . | -8.0 | 55.3*
C/C(=N\Nc1ccc([N+](=O)[O-])cc1)c1cc2ccccc2o1 | 11.8 | . | 0.8 | . | 15.4 | -1.1
Cc1ccc(S(=O)(=O)NCCc2ccncc2)cc1 | -11.2 | 85.3 | 1.1 | 103.2 | -5.1 | -4.1
CCOC1=C/C(=C/c2c(N)n3nc(-c4ccccc4)sc3nc2=O)C=CC1=O | 37.3 | . | 0.7 | . | 26.0 | 11.8
COCCNC(=O)CN(C(=O)Cn1nnc2ccccc21)c1cccc(C)c1C | -9.5 | . | 1.1 | . | -7.2 | -10.7
O=C(Cn1nnc(-c2ccc(CN3CCOCC3)cc2)n1)N1CCCc2ccccc21 | -7.3 | 99.6 | 1.1 | 104.1 | -6.3 | 83.6*
O=C1CCCC2=C1C(O)(C(F)(F)F)C(=O)N2Cc1ccccc1 (stereo unspecified) | -10.5 | 92.0 | 1 | 97.8 | -3.8 | 60.6*
CC1CCCCC1NC(=O)/C(C#N)=C/c1ccc(F)c(F)c1 (stereo unspecified) | -8.0 | 40.1 | 1 | 31.6 | -1.6 | 96.4*
CCN(CC)S(=O)(=O)c1ccc(Cl)c(C(=O)Nc2ccc(Cl)cc2[N+](=O)[O-])c1 | -3.4 | 44.5 | 1 | 35.4 | -1.5 | 85.0*
COc1ccc(-c2csc(NC(=O)c3cc(=O)c4ccccc4o3)n2)cc1OC | -0.8 | . | 0.9 | . | 9.6 | 7.1
CN(C(=O)Cc1c[nH]c2ccccc12)C(C(=O)Nc1ccc2c(c1)OCO2)c1ccccc1 (stereo unspecified) | -9.0 | 72.3 | 1 | 65.3 | -3.0 | 60.9*
CCOc1ccc(CC(=O)OCn2nnc3ccccc3c2=O)cc1 | -11.0 | . | 1 | . | -0.5 | -4.2
COc1ccc(S(=O)(=O)N2CCC(C(=O)N3CCC(C(N)=O)CC3)CC2)cc1Cl | -9.7 | . | 1.1 | . | -8.2 | -2.4
CCN(CCO)Cc1csc2cccc(Br)c12 | -12.3 | 110.0 | 1 | 96.0 | -3.9 | 0.2
Cc1ccc(S(=O)(=O)N2CCN(C(=O)c3cccs3)CC2)c(C)c1 | 8.2 | . | 1 | . | -1.8 | 0.7
COc1cc(/C=N/NC(=O)COc2ccc(Cl)cc2)ccc1OS(=O)(=O)c1ccc(C)cc1 | 1.7 | 53.9 | 1 | 54.4 | 0.0 | 98.7*
Cc1ccccc1C(=O)NC(=S)Nc1ccc2[nH]c(=O)[nH]c2c1 | -5.7 | . | 1.1 | . | -6.2 | 4.7

High-throughput results from PubChem.
